Source: PubChem (several laboratories)
CCR6 antagonist: CCR6 (human) receptor antagonism | AID 493098 | inhibition, % at 20 µM | CHO-K1 CCR6 PathHunter beta-arrestin, luminescence, CCL20-stimulated | P51684 | 340,000 compounds, 0.49% hits;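 active = compounds whose inhibition of the agonist-driven luminescence signal at 20 µM reaches about 50%, limit read from the data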;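 also: cells stimulated with CCL20 at 14 nM final; plate controls were DMSO with CCL20 for no effect and DMSO without agonist for full effect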
APJ antag: APJ receptor antagonism; P35414; CHO-K1 APJ beta-arrestin complementation, luminescence; inhibition, % at 20 µM; 330,000 compounds, 0.32% hits; AID 2521;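 active = inhibition above about 40% at 20 µM, limit read from the data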;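 also: cells challenged with 10 nM apelin-13 agonist together with compound; plate controls were apelin-13 plus DMSO wells for no effect and DMSO wells lacking apelin-13 for full effect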
CXCR6 block: inhibitors of human CXCR6 receptor; O00574; CHO-K1 PathHunter CXCR6 beta-arrestin, luminescence; inhibition, % at 20 µM; 360,000 compounds, 0.36% hits; AID 602244; in the data active = inhibition above about 34%, passing the limit was not always enough;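 also: antagonist mode with CXCL16 agonist at 10 nM final; 0% = 10 nM CXCL16 with DMSO and 100% = unstimulated wells without agonist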
APJ agonist: activates the human apelin receptor APJ. activation, % at 20 µM. CHO-K1 APJ PathHunter beta-arrestin, luminescence; 0% DMSO wells, 100% apelin. 330,000 compounds, 0.11% hits;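 active = activation more than six SD over the plate average, tested at 20 µM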;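 also: 0% = DMSO alone and 100% = apelin-13 at 10 nM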
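system = engineered CHO-K1 APJ arrestin reporter cells | input = 1000 cells per well | timing = overnight seeding, 90 min compound at 25 °C, 1 h detection | measured by = enzyme-fragment complementation luminescence | read-out = beta-arrestin recruitment to APJ as agonist activity, luminescent signal | control set = negative DMSO alone, positive Apelin-13 at 10 nM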
EBI2 block: antagonists of human EBI2 receptor | P32249 | EBI2 beta-arrestin recruitment, luminescence, 7a,25-OHC stimulated | inhibition, % at 5 µM | 360,000 compounds, 0.81% hits; in the data active = inhibition above about 38%;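 also: enzyme fragment complementation signal reports receptor beta-arrestin coupling in cells; 0% = agonist plus DMSO wells and 100% = wells without agonist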
Target sequence (P32249 whole entry, looked up, the tested form may be a part): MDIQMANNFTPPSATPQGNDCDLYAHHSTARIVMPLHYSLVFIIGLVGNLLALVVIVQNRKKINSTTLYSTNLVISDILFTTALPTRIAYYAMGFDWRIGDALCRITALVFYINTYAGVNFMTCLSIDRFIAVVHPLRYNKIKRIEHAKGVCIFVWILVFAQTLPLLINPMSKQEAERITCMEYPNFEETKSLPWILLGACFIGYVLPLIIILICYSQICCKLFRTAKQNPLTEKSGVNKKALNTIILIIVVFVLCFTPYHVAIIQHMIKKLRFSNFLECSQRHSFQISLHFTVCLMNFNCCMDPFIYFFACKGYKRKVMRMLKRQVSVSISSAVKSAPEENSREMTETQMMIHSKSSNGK
HTR2A ag: activates the mouse 5-HT2A serotonin receptor; P35363; CHO-K1 mHTR2A beta-arrestin complementation, luminescence; percent of 30 µM serotonin response; activation, % at 7.6 µM; 360,000 compounds, 0.66% hits;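 active = activation above a run cutoff, the mean activation of all tested compounds plus 3 SD, cut at about 14% in these data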;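 also: 0% = plate median of compound wells and 100% = 30 µM serotonin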
OPRM1 ag: counter-screen for mouse HTR2A agonists: human mu opioid receptor agonists; shares compounds with HTR2A ag; U2OS OPRM1 beta-arrestin PathHunter, luminescence; DMSO 0%, DAMGO 9.3 µM 100%; activation, % at 9.3 µM; 2,300 compounds, 5.3% hits;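 active = mean activation above the mean of DMSO-only wells plus 3 SD, cut at about 0.5% in these data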
HTR2A ag conf: confirmation of mouse HTR2A serotonin receptor agonists | shares compounds with HTR2A ag | CHO-K1 PathHunter beta-arrestin recruitment, luminescence; DMSO 0%, 30 µM serotonin 100% | activation, % at 7.6 µM | 2,300 compounds, 19% hits | AID 624381;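 active = mean activation across triplicates above the hit threshold derived in the original primary screen, cut at about 15% in these data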
Numbers without * were called inactive; x = not tested or not shown; ! = a repeat was not active. Compounds with a hit are over-represented: about 2.1% of the library has one in this group of screens.

SMILES	CCR6 antagonist	APJ antag	CXCR6 block	APJ agonist	EBI2 block	HTR2A ag	OPRM1 ag	HTR2A ag conf
Cc1n[nH]c(=S)n(/N=C/c2cccs2)c1=O	-8	11	-16	2	-1	14*	-1	-5
COc1ccc(N/C(N)=N/c2nc(C)cc(C)n2)cc1	x	x	-7	x	-11	-2	x	x
O=C(c1ccc(-c2ccccc2)cc1)N1CCN(c2nc3ccccc3o2)CC1	7	x	-2	x	8	3	x	x
CCOc1ccc(-c2nc(N)ncc2-c2ccccc2)c(O)c1	3	-6	6	-2	39	-5	x	x
CCOC(=O)N1CCC(NC(=O)c2ccc3c(Cl)c4c(nc3c2)CCCC4)CC1	19	15	13	3	12	18*	-1	-3
CCc1ccc(C(=O)Cn2ncc(Cl)c(Cl)c2=O)cc1	1	5	10	2	23	-1	x	x
O=c1cc(C(F)(F)F)[nH]c2ccc(C(F)(F)F)cc12	-20	21	1	0	-5	26*	0	5
Cc1c(C(=O)OCC(=O)c2c(N)n(CC(C)C)c(=O)n(C)c2=O)oc2ccccc12	13	1	-2	-5	25	18*	0	-1
COc1cc(F)ccc1-c1csc(C(NC(C)=O)c2ccccc2)n1 (configuration not stated)	x	x	2	x	7	-4	x	x
C[C@H](CO)N1C[C@H](C)[C@@H](CN(C)S(=O)(=O)c2cccs2)Oc2c(NC(=O)NC3CCCCC3)cccc2C1=O	14	-6	-1	-2	2	-9	x	x
Cc1cc(C)c(O)c(-c2n[nH]c3c2C(c2cccc(O)c2)N(Cc2ccco2)C3=O)c1 (configuration not stated)	9	-22	-4	-6	8	99*	0	57*
Cc1oc(-c2ccc(Cl)cc2)nc1CS(=O)CC(=O)NCCCN1CCCC(C)C1 (configuration not stated)	22	13	-6	-2	2	17*	0	-2
Clc1cccc(CN2CCc3c([nH]c4ccccc34)C2)c1	5	-33	-4	11	27	8	x	x
CC1CCN(C(=S)c2ccc(N(C)C)cc2)CC1	17	15	4	-4	5	-2	x	x
COc1ccc(Cl)cc1-c1cc(C(=O)NCc2ccc(F)cc2)[nH]n1	x	x	1	x	12	-7	x	x
COc1ccc(OC)c(CN2CCN(C(=O)c3ccco3)CC2)c1	13	-1	4	-1	1	16*	1.2*	34*
C/C(=C\c1ccccc1)CN1CCN(c2ccccc2)CC1	0	5	-9	1	-4	19*	0	41*
Cc1cc(C)cc(-n2c(C)cc(/C=C3\C(=N)N4N=C(CC(C)C)SC4=NC3=O)c2C)c1	16	19	12	-2	1	18*	0	-2
COc1cc2c3nnc(-c4ccccc4)c-3cn(Cc3ccc(F)cc3)c2cc1OC	19	-1	-5	1	-2	32*	0	21*
N#CCC(=N)N1CCN(c2ccccc2)CC1	11	0	0	-1	7	1	x	x
O=C(c1ccco1)N1CCN(Cc2ccc(Cl)cc2)CC1	8	3	-15	0	-11	21*	0	88*
COc1cc(Cl)c(S(=O)(=O)N2CCOCC2)cc1Cl	13	20	-5	1	-1	15*	0	-4
Cc1nn(CC2CC2)c(=O)n1-c1cccc(Cl)c1	-1	-8	10	0	-5	20*	0	-3
Cc1cccc(C)c1NC(=O)CN1C(=O)C2CC=CCC2C1=O (configuration not stated)	1	20	-4	-4	-4	-2	x	x
CC1CCN(c2nc3c(c(=O)[nH]c(=O)n3C)n2CCSc2ncccn2)CC1	4	x	4	x	-2	60*	0	-3
SMILES	CCR6 antagonist	APJ antag	CXCR6 block	APJ agonist	EBI2 block	HTR2A ag	OPRM1 ag	HTR2A ag conf
O=C(CN1CCN(C(=O)c2ccccc2)CC1)NC(=O)NCCC1=CCCCC1	4	11	-6	-1	-9	20*	-1	-3
COC(=O)[C@@]1(Sc2ccc(C)cc2)CC(=O)N[C@@H]1c1ccc(C(F)(F)F)cc1	x	x	-2	x	9	15*	0.8*	3
CC(CCc1ccccc1)NC(=O)CNC(=O)N1CC(=O)Nc2ccccc21 (configuration not stated)	-1	15	5	-1	-5	15*	-1	0
COC(=O)C1=C(CS(=O)(=O)c2ccc(C)cc2)NC(=O)NC1c1ccc(OC)c(OC)c1 (configuration not stated)	4	-4	3	-7	-4	8	x	x
Oc1c(C=Nc2ccccc2Cl)[nH]c2ccccc12	-9	31	-6	-9	5	-2	x	x
COc1ccccc1NC(=O)CSc1ccc(-c2ccc(-n3ccnc3)cc2)nn1	3	-27	-3	1	-2	-2	x	x
CCC(C)n1c(SCC(=O)NCc2ccco2)nnc1-c1cccc(S(=O)(=O)N2CCOCC2)c1 (configuration not stated)	6	-6	6	-1	-7	15*	-1	-1
CCCCCCSc1cc(C)nc2ncnn12	-2	16	2	-1	-6	21*	0	4
C[C@@H]1CN([C@H](C)CO)C(=O)CCCn2cc(nn2)CO[C@H]1CN(C)C(=O)Nc1ccccc1C(F)(F)F	x	x	-7	x	-11	1	x	x
O=C(/C=C/c1cccnc1)c1ccc(NC(=O)c2cccc(Br)c2)cc1	23	18	9	5	-3	-4	x	x
COc1ccc(CC(=O)Nc2cc(S(=O)(=O)N3CCOCC3)ccc2N2CCCC2)c(OC)c1	0	x	2	x	-19	-5	x	x
Cc1csc2c(N3CCN(C(=S)Nc4ccc(C(F)(F)F)cc4)CC3)ncnc12	-17	9	-2	0	7	32*	-1	8
CCc1cccc(C)c1NC(=O)CC(C)(C)CC(=O)O	9	-1	-12	-3	0	18*	0	-3
CC[C@H](C)[C@H]1CNC(=S)N1CC1CCN(CCC23CC4CC(CC(C4)C2)C3)CC1	5	x	6	x	-5	-9	x	x
